# Results reported in ChEMBL document CHEMBL2417522, “N-aryl-6-methoxy-1,2,3,4-tetrahydroquinolines: a novel class of antitumor agents targeting the colchicine site on tubulin” (Eur J Med Chem, 2013).
# Active and inactive are the calls of the source. No cut-off for these calls is given here.
# Experiments:
# Tubulin (Homo sapiens) [1] = target: T1, Tubulin (Homo sapiens) (UniProt P68371+Q9H4B7+P0DPH7+P68366+Q13509+Q71U36+P04350+Q3ZCM7+P07437+P68363+Q9BQE3+Q6PEY2+Q13885+Q9BVA1+Q9BUF5); assay: Competitive inhibition of [3H]colchicine binding to tubulin (unknown origin) at 1 uM after 10 mins by radioligand displacement assay; assay type: protein-complex assay
# How it was run: (§1)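 [3H]colchicine binding: 1.0 µM tubulin, 5.0 µM [3H]colchicine and inhibitor at 5.0 or 1.0 µM, 10 min at 37 °C, when control binding reaches about 40–60% of maximum. […] Percent inhibition reported.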
# Tubulin = assay: Inhibition of tubulin assembly (unknown origin) preincubated for 15 mins followed by GTP addition measured after 20 mins by turbidimetric analysis; assay type: protein-complex assay, Homo sapiens
# [2] = […] partition coefficient, log P of the compound at pH 7.4 after 24 hrs by HPLC analysis; assay type: physicochemical
# How it was run: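 Compound dissolved at 1.0 mg/mL in […]. Log P taken from the ratio of HPLC peak areas in the […] and water phases.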
# KB [3] = assay: Cytotoxicity against human KB cells by SRB method; assay type: functional
# A549 [4] = assay: Cytotoxicity against human A549 cells by SRB method; assay type: functional
# [5] = Aqueous solubility of the compound at pH 7.4 after 4 hrs by HPLC-UV method; assay type: physicochemical; settings: buffer, pH 7.4, 4 h
# How it was run: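 Solubility at pH 7.4: DMSO stock (1.0 mg/mL) diluted into phosphate buffer, final DMSO 1%; stirred 4 h at rt, centrifuged; saturated supernatant quantified by HPLC–UV against a standard curve (50–0.20 µg/mL in ACN). Triplicate samples.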
# Liver microsomes = assay: Half life in human liver microsomes at 1 uM by LC-MS analysis; assay type: ADME, Microsome
# DU-145 [6] = assay: Cytotoxicity against human DU145 cells by SRB method; assay type: functional
# Tubulin (Homo sapiens) [7] = target: T1, Tubulin (Homo sapiens); assay: Competitive inhibition of [3H]colchicine binding to tubulin (unknown origin) at 5 uM after 10 mins by radioligand displacement assay; assay type: protein-complex assay; how it was run: as §1
# [8] = Cytotoxicity against human KBVIN cells by SRB method; assay type: functional
# A549 [9] = assay: Cytotoxicity against human A549 cells at 60 uM by SRB method; assay type: functional, cell-based
# KB [10] = assay: Cytotoxicity against human KB cells at 60 uM by SRB method; assay type: functional, cell-based
# DU-145 [11] = assay: Cytotoxicity against human DU145 cells at 60 uM by SRB method; assay type: functional, cell-based
# KBVIN = assay: Cytotoxicity against human KBVIN cells at 60 uM by SRB method; assay type: functional, cell-based
inhibition (Tubulin (Homo sapiens) [1]),IC50 (Tubulin),logD at 24 h [2],solubility [5],t1/2 (Liver microsomes),inhibition (Tubulin (Homo sapiens) [7]),Compound,GI50 (KB [3]),GI50 (A549 [4]),GI50 (DU-145 [6]),GI50 [8],growth inhibition (GI) (A549 [9]),growth inhibition (GI) (KB [10]),growth inhibition (GI) (DU-145 [11]),growth inhibition (GI) (KBVIN)
76%,920 nM,1.07,7.21 µg/mL,25.97 min,95%,CNc1nc(N2CCCc3cc(OC)ccc32)c2ccccc2n1,25 nM,27 nM,23 nM,29 nM,,,,
,,,,,,COc1ccc(N(C)c2cc(Br)cc(C(=O)O)c2)cc1,,,,,inactive,inactive,inactive,inactive
,,,,,,CC(=O)O[C@H]1C(=O)[C@@]2(C)[C@H]([C@H](OC(=O)c3ccccc3)[C@]3(O)C[C@H](OC(=O)[C@H](O)[C@@H](NC(=O)c4ccccc4)c4ccccc4)C(C)=C1C3(C)C)[C@]1(OC(C)=O)CO[C@@H]1C[C@@H]2O [PACLITAXEL],6.4 nM,7.6 nM,6 nM,1210 nM,,,,
,,,,,,CNC(=O)c1cc(Br)cc(N2CCCc3cc(OC)ccc32)c1,630 nM,370 nM,560 nM,930 nM,,,,
,,,,,,COC(=O)c1cc(Cl)cc(N(C)c2ccc(OC)cc2)c1,1610 nM,1600 nM,1460 nM,1570 nM,,,,
,,,,,,CNC(=O)c1cc(Cl)cc(N2CCCc3cc(OC)ccc32)c1,1040 nM,740 nM,1020 nM,430 nM,,,,
,,,,,,COC(=O)c1ccc(Cl)cc1N(C)c1ccc(OC)cc1,1980 nM,3360 nM,1680 nM,1890 nM,,,,
,,,,,,COC(=O)c1cc(Br)cc(N2CCCc3cc(OC)ccc32)c1,1370 nM,1120 nM,1280 nM,1270 nM,,,,
,1600 nM,4.33,0.16 µg/mL,,69%,COc1ccc(N(C)c2cc(Br)cc(C(=O)NC3CC3)c2)cc1,170 nM,,,,,,,
,,,,,,COC(=O)c1cc(Cl)cc(N2CCCc3cc(OC)ccc32)c1,2330 nM,2230 nM,1510 nM,1780 nM,,,,
,,,,,,CNC(=O)c1cc(N(C)c2ccc(OC)cc2)cc(C(F)(F)F)c1,12300 nM,14700 nM,11900 nM,12600 nM,,,,
,,,,,,COc1ccc(N(C)c2cc(Cl)ccc2CO)cc1,19500 nM,21700 nM,16000 nM,18100 nM,,,,
,,,,,,COCc1ccc(Cl)cc1N(C)c1ccc(OC)cc1,5240 nM,4530 nM,3130 nM,2850 nM,,,,
,,,,,,COC(=O)c1cc(Br)cc(N(C)c2ccc(OC)cc2)c1,1360 nM,1240 nM,970 nM,1200 nM,,,,
89%,1000 nM,3.65,7.67 µg/mL,25.19 min,98%,COc1ccc2c(c1)CCCN2c1nc(C)nc2ccccc12,11 nM,18 nM,15 nM,18 nM,,,,
61%,1000 nM,3.98,3.21 µg/mL,7.89 min,87%,COc1ccc2c(c1)CCCN2c1cc(C)nc2ccccc12,91 nM,45 nM,38 nM,55 nM,,,,
,,,,,,COc1ccc(N(C)c2cc(Br)cc(C(=O)N(C)C)c2)cc1,6520 nM,2830 nM,3340 nM,2380 nM,,,,
,,,,,,COC(=O)c1ccc(Cl)nc1N(C)c1ccc(OC)cc1,260 nM,230 nM,210 nM,200 nM,,,,
,,,,,,CNC(=O)c1ccc(Cl)cc1N(C)c1ccc(OC)cc1,188000 nM,43200 nM,98900 nM,61000 nM,,,,
,,,,,,CNC(=O)c1cc(Cl)cc(N(C)c2ccc(OC)cc2)c1,300 nM,270 nM,230 nM,230 nM,,,,
,1000 nM,4.75,0.26 µg/mL,,75%,COc1ccc2c(c1)CCCN2c1cc(Br)cc(C(=O)NC2CC2)c1,160 nM,170 nM,150 nM,190 nM,,,,
,2200 nM,4.02,0.81 µg/mL,,71%,CNC(=O)c1cc(Br)cc(N(C)c2ccc(OC)cc2)c1,210 nM,250 nM,160 nM,140 nM,,,,
,,,,,,COC(=O)c1cc(N(C)c2ccc(OC)cc2)cc(C(F)(F)F)c1,13500 nM,15100 nM,11500 nM,13100 nM,,,,
,,,,,,COc1ccc2c(c1)CCCN2c1cccc2ccccc12,15600 nM,17800 nM,14800 nM,17600 nM,,,,
,,,,,,COc1ccc(N(C)c2cc(Br)cc(C(=O)NC3CCCC3)c2)cc1,120 nM,,110 nM,,,,,

Compound,inhibition (Tubulin (Homo sapiens) [1]),IC50 (Tubulin),logD at 24 h [2],solubility [5],t1/2 (Liver microsomes),inhibition (Tubulin (Homo sapiens) [7]),GI50 (KB [3]),GI50 (A549 [4]),GI50 (DU-145 [6]),GI50 [8],growth inhibition (GI) (A549 [9]),growth inhibition (GI) (KB [10]),growth inhibition (GI) (DU-145 [11]),growth inhibition (GI) (KBVIN)
COc1ccc2c(c1)CCCN2c1nc(Cl)nc2ccccc12,95%,930 nM,4.13,,,99%,,,1.5 nM,,,,,
